Test results: article PMC2592099 (Peptides, 2008)
Where two headings read alike, the source gives them in different places.

How the values were obtained:
MMP-2 [1] = target: T1, MMP-2 (Homo sapiens, UniProt P08253); assay: Peptide cleavage kinetics with activated MMP-2; format: biochemical; conditions: for Km / kcat: activated MMP-2 10 nM, Tris-HCl protease buffer pH 7.4, HPLC, n=3
T1 sequence (P08253 110-660): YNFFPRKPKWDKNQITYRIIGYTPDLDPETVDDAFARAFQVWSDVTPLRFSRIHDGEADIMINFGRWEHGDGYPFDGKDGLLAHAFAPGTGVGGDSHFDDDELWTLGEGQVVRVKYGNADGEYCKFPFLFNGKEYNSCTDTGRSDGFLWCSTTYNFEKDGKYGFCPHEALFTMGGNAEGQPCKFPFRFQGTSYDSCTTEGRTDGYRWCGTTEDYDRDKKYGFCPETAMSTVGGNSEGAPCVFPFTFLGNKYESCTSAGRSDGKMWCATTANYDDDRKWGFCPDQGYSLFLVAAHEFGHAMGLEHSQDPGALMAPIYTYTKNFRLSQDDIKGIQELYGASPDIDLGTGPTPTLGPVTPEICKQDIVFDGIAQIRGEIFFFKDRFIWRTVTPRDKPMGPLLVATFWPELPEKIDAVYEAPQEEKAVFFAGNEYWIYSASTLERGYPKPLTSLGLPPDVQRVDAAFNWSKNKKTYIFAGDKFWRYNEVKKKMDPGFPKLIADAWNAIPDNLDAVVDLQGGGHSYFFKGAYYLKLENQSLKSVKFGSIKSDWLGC
In short: (§1)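 Reactions were stopped at set times with EDTA. Products were resolved by C18 reversed-phase HPLC (30–70% acetonitrile/0.1% TFA gradient, 15 min, 1 mL/min) with fluorescence and photodiode-array detection. Fragments were assigned against synthetic fragment retention times and confirmed by MALDI-MS. n≥3.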

MMP-9 = MMP-9 (Homo sapiens, UniProt P14780); assay: Peptide cleavage kinetics with activated MMP-9; format: biochemical; conditions: for Km / kcat: activated MMP-9 10 nM, Tris-HCl protease buffer pH 7.4, HPLC, n=3
In short: as §1

U-87 MG cells = assay: Peptide and peptide-platinate activity, modified MTT assay; format: cell-based; conditions: 24 hours, nonlinear curve fitting, n=3
In short: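 They were plated at 50,000 cells/mL one day before, then exposed to a concentration series of test compound for 24 h. Viability relative to untreated control was read by modified MTT (Aqueous One). IC50 came from nonlinear curve fit. n≥3.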

MMP-2 [2] = target: T1, MMP-2; conditions: cited from earlier work

Sequence of MMP-9 (P14780 107-707 limits assumed): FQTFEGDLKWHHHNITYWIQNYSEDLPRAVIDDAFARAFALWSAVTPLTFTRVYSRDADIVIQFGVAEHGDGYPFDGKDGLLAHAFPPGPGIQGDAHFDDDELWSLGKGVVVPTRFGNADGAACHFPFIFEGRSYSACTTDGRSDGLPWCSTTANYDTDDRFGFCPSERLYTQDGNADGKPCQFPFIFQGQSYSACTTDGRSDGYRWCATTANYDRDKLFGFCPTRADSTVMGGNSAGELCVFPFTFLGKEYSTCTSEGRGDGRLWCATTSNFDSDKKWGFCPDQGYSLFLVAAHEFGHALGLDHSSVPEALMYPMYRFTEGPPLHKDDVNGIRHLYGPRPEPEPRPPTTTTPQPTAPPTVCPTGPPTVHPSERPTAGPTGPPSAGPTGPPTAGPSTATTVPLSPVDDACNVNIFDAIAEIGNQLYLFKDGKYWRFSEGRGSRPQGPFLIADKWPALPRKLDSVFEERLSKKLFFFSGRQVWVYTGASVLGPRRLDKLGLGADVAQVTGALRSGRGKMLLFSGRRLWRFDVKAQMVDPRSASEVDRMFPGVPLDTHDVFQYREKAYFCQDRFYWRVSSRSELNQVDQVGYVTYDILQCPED

| Molecule | Km (MMP-2 [1]) [µM] | kcat (MMP-2 [1]) [s⁻¹] | Km (MMP-9) [µM] | kcat (MMP-9) [s⁻¹] | IC50 (U-87 MG cells) [µM] | further results |
| --- | --- | --- | --- | --- | --- | --- |
| K*PAGLLGC-CONH2 | 1000 ± 500 | 10.7 ± 4.8 | 400 ± 100 | 9.6 ± 2.1 | – | cleavage site (MMP-2 [1]; cleaved with MMP-2 for 2 hours, HPLC comparison with synthesized fragment K*PAG): cleaved between glycine and leucine; cleavage site (MMP-9; cleaved with MMP-9 for 2 hours, HPLC comparison with synthesized fragment K*PAG): cleaved between glycine and leucine |
| [Cl][Pt-2]([Cl])([Cl])[Cl].[K+].[K+] [K2PtCl4, potassium tetrachloroplatinate] | – | – | – | – | 70.7 ± 15 | – |
| GPAGLLG | – | – | – | – | – | cleavage site (MMP-2 [2]): cleaved between glycine and leucine |
| K*AGLLC-CONH2 | 1400 ± 400 | 0.24 ± 0.08 | 160 ± 100 | 0.04 ± 0.01 | – | – |
| N.N.[Cl][Pt][Cl] [cisplatin] | – | – | – | – | 46.9 ± 15 | – |
